# From paper PMC12297293 (Nature Communications, 2025)
# Where a chain is given by its changes, count along the chain named. pKd: −log10 of the molar value. Where a name gives a salt, the structure may show the parent alone. Read-outs that look alike come from different tables or passages of the source.
# Tests used:
# human GMPK = molecular target: T1, human GMPK (Homo sapiens, UniProt Q16774); experiment: NMR chemical shift perturbation titration; format: binding
# T1 sequence (Q16774 1-197): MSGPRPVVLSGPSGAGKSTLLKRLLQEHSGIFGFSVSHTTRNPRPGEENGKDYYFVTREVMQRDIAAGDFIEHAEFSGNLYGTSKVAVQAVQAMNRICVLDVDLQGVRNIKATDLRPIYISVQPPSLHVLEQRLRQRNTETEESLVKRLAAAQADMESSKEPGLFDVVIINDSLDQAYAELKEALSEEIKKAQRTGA
# Procedure, shortened: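 15N-GMPK was expressed in M9 medium with 0.5 mM IPTG at 16 °C for 20 h, then diluted to 50–100 μM in 20 mM HEPES, 150 mM NaCl, pH 7.5, 10% D2O. 1H-15N HSQC at 298 K, 700 MHz with cryoprobe. Assignments transferred from BMRB 27151; overlapped peaks excluded. Chemical shift perturbations globally fitted to a one-site model with Kd shared across residues.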
# human GMPK wild type [1] = molecular target: T2, human GMPK wild type (Homo sapiens, UniProt Q16774); experiment: ITC binding of nucleotides to wild-type GMPK
# T2 sequence (Q16774 1-197): T1 sequence (Q16774 1-197)
# Procedure, shortened: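 ITC at 25 °C with recombinant human GMPK: SUMO-tagged, expressed in E. coli Rosetta (DE3), Ni-purified, tag cut with ULP1, then SEC. Both partners were in 20 mM HEPES pH 7.5 with 150 mM KCl. Cell held 50 μM GMPK; syringe held 1 mM GMP. One 1 μL injection was followed by 19 × 2 μL injections. Triplicate experiments.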
# GMPK-ATPγS mixture = molecular target: T3, GMPK-ATPγS mixture (Homo sapiens, UniProt Q16774); experiment: ITC of GMP into GMPK-ATPγS mixture; conditions: GMP binding after prior incubation of ATPγS
# T3 sequence (Q16774 1-197): T1 sequence (Q16774 1-197)
# Procedure, shortened: (§1)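 GMP titrated into a preformed nucleotide–enzyme mixture by ITC at 25 °C. Cell held 50 μM recombinant human GMPK premixed with 0.5 mM ADP or ATPγS. Syringe held 2 or 2.5 mM GMP. One 1 μL injection, then 19 × 2 μL. Fitted Kd reported.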
# GMPK-ADP mixture = molecular target: T4, GMPK-ADP mixture (Homo sapiens, UniProt Q16774); experiment: ITC of GMP into GMPK-ADP mixture; conditions: GMP binding after incubation of ADP
# T4 sequence (Q16774 1-197): T1 sequence (Q16774 1-197)
# Procedure, shortened: as §1
# GMPK R148A mutant = molecular target: T5, GMPK R148A mutant (Homo sapiens, UniProt Q16774, R148A); experiment: ITC binding, GMPK R148A; conditions: R148A vs wild type
# T5 sequence (Q16774 1-197 R148A): T1 sequence (Q16774 1-197) with R148A
# Procedure, shortened: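 Mutant made by homologous recombination and Sanger-verified, then expressed in E. coli Rosetta (DE3). Purified by Ni column, ULP1 cleavage of the SUMO tag and SEC (20 mM HEPES, 150 mM NaCl, pH 7.5). ITC at 25 °C with 50 μM protein in the cell and 1.25 or 2.5 mM GMP in the syringe. Injections: 1 μL, then 19 × 2 μL.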
# human GMPK wild type [2] = molecular target: T2, human GMPK wild type; experiment: NADH-dependent enzyme activity assay, wild-type GMPK; format: biochemical
smiles,measurement,setting,value
"Nc1ncnc2c1ncn2[C@@H]1O[C@H](CO[P@](=O)(O)O[P@](=O)(O)O[P@@](=O)(O)S)[C@@H](O)[C@H]1O [ATPγS, reference compound]",pKd,human GMPK,4.52
Nc1nc2c(ncn2[C@@H]2O[C@H](COP(=O)(O)O)[C@@H](O)[C@H]2O)c(=O)[nH]1 [GMP],pKd,human GMPK wild type [1]; GMP binding to GMPK without prior incubation,4.49
same,pKd,"human GMPK wild type [1]; read-out: Mean Kd, GMP into GMPK, 150 mM KCl, triplicate experiments",5.15
same,pKd,GMPK-ATPγS mixture,3.77
same,pKd,GMPK-ADP mixture,4.22
same,weakening of GMP binding by R148A mutagenesis,GMPK R148A mutant,1.7 fold
"[Cl-].[K+] [KCl, potassium chloride]",decrease of kcat at 150 mM relative to 10 mM,human GMPK wild type [2]; 150 mM vs 10 mM potassium ions,1.5 fold
same,K+ concentration at which the initial reaction rate reached its maximum,human GMPK wild type [2]; saturating substrate conditions,about 7.5 mM
"O=S(=O)(O)O [sulfate ions, sulfate ion]",mode of inhibition,"human GMPK wild type [2]; Michaelis-Menten curves for ATP under 1, 5 and 10 mM SO4 2-",competitive inhibitor of ATP
same,pKd,"human GMPK; read-out: Kd from NMR titration, binding to the p-loop region of GMPK",2.25
